Measurements collected from several papers.
Each line is one published result; the experiments were not run side by side.
Organism: Staphylococcus aureus

COc1ccc2nc(-n3nc(CC(C)C)c4c3-c3ccccc3C4=O)sc2c1 — inhibition zone (microbial growth, well diffusion; NCIM5021; 125 µg/mL): 12 mm
CN[C@H](CC(C)C)C(=O)N[C@H]1C(=O)N[C@@H](CC(N)=O)C(=O)N[C@H]2C(=O)N[C@H]3C(=O)N[C@H](C(=O)N[C@H](C(=O)O)c4cc(O)cc(O)c4-c4cc3ccc4O)[C@H](O)c3ccc(c(Cl)c3)Oc3cc2cc(c3O[C@@H]2O[C@H](CO)[C@@H](O)[C@H](O)[C@H]2O[C@H]2C[C@](C)(N)[C@H](O)[C@H](C)O2)Oc2ccc(cc2Cl)[C@H]1O — inhibition zone (microbial growth, disc diffusion; ATCC29213; 250 µg/disc, 24 h): 21 mm
CCc1cccc(CC)c1NC(=O)N1Cc2[nH]nc(NC(=O)c3ccc(N4CCN(C)CC4)cc3)c2C1 — MIC (microbial growth; NCTC8325): > 30 µM
O=C(O)CN1C(=O)/C(=C/c2ccc(-c3ccc(N(c4ccccc4)c4ccccc4)cc3)c3ccccc23)NC1=S — MBC (microbial killing, broth dilution; ATCC6538): > 1000 µg/mL
COc1ccc2nc(-n3nc(C)c4c3-c3ccccc3C4=O)sc2c1 — inhibition zone (microbial growth, well diffusion; NCIM5021; 1000 µg/mL): 13 mm
CC(=O)c1c(C)c2cnc(Nc3ccc(N4CCNCC4)cn3)nc2n(C2CCCC2)c1=O — MIC (microbial growth; NCTC8325): > 30 µM
O=C1NC(=S)S/C1=C\c1c2ccccc2c(-c2ccc(N(c3ccccc3)c3ccccc3)cc2)c2ccccc12 — MBC (microbial killing, broth dilution; ATCC25923): > 1000 µg/mL
[H]/N=C(/N)N[C@H]1[C@H](O)[C@@H](O)[C@H](O[C@@H]2O[C@@H](C)[C@](O)(C=O)[C@H]2O[C@@H]2O[C@@H](CO)[C@H](O)[C@@H](O)[C@@H]2NC)[C@@H](N/C(N)=N\[H])[C@@H]1O — inhibition zone (microbial growth, well diffusion; NCIM5021; 500 µg/mL): 22 mm
CNC(=O)c1ccc(C)c(-n2c(C)cc(OCc3ccc(F)cc3F)c(Br)c2=O)c1 — MIC (microbial growth; NCTC8325): > 30 µM
O=C1NC(=S)N/C1=C\c1ccc(-c2ccc(N(c3ccccc3)c3ccccc3)cc2)c2ccccc12 — MBC (microbial killing, broth dilution; ATCC43300): > 1000 µg/mL
